Screening data (PubChem BioAssay)
In the library only some 2.1% were active in any assay of this set; here they are far more common.
TRPML3 ag: human TRPML3 channel agonists, primary screen, cell-based, HEK293 TRPML3-YFP, Fluo-8 calcium fluorescence, 3 µM. Mucolipin-3 (Homo sapiens), Q8TDD5. 100% = the carbachol control signal. activation, % at 3 µM. 220,000 compounds, 0.29% hits;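 active = activation above its plate's cutoff, the mean activation of the plate's test wells plus 3 SD, cut at about 12% in these data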;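 also: 0% = DMSO only wells and 100% = carbachol wells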
Target sequence (Q8TDD5 whole entry, looked up): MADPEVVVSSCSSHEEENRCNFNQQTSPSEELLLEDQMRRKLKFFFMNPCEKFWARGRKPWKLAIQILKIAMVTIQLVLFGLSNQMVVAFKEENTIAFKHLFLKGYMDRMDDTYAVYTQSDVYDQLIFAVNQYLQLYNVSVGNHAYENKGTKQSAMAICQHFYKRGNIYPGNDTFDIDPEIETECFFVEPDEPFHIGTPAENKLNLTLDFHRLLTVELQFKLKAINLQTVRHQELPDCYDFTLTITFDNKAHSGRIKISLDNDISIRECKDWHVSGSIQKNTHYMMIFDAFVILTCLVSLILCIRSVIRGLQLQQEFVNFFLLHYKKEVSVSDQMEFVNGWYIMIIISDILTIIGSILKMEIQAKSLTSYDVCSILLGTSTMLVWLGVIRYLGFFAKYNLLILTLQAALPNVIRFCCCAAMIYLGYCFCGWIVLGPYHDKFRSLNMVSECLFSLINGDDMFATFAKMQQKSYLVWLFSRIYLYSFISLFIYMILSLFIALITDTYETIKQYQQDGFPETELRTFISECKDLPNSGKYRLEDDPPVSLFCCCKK
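Test system: TRPML3-YFP stable HEK293 cells. Doses: single point at 3 µM. Incubation: dye loading 1 h 37 °C then 30 min ambient, 125 s read. Signal: Fluo-8 calcium dye fluorescence, ex 470-495, em 515-575 nm. Measure: percent activation from peak-to-basal fluorescence ratio, scaled between DMSO and carbachol.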
zfTRPN1 agonist: zebrafish TRPN1 channel agonists, primary screen, cell-based, HEK293, calcium fluorescence. transient receptor potential cation channel N1 (TRPN1/NompC), Danio rerio. HEK293 zebrafish TRPN1-YFP, Fluo-8 calcium fluorescence; 100% = response to 87 µM carbachol. activation, % at 3 µM. 220,000 compounds, 0.18% hits;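 active = activation above its plate's cutoff, the mean activation of test wells on that plate plus 3 SD, cut at about 19% in these data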;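 also: 0% = DMSO alone and 100% = 87 µM carbachol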
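Control set: carbachol 87 µM as high control, DMSO as low control; system: HEK293 stable line with zebrafish TRPN1-YFP; read-out: % activation versus carbachol response; detection: intracellular calcium fluorescence with Fluo-8; doses: single test compound dose, 3 µM nominal, 0.3% DMSO; schedule: dye 1 h 37 °C plus 30 min RT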
CRFBP-R2 block: antagonists of CRF-BP/CRF-R2 complex, primary screen, cell-based, HEK293, calcium dye fluorescence, uHTS. CRF-induced calcium fluorescence. inhibition, % at 11.8 µM. 350,000 compounds, 0.59% hits. AID 588475, 2011;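 active = inhibition of the ligand-induced calcium signal above about 50% at the single tested concentration, limit read from the data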
VIM-2 inhibitor: VIM-2 metallo-beta-lactamase inhibitors, primary screen, biochemical, epi-absorbance readout, Pseudomonas aeruginosa enzyme | 290,000 compounds, 0.89% hits | purified VIM-2, nitrocefin hydrolysis, epi-absorbance fluorescence | inhibition, % at 5.6 µM;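 active = inhibition above the mean of all tested compounds plus 3 SD, cutoff set per screening run, cut at about 7.5% in these data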;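 also: red hydrolysis product quenches plate fluorescence so inhibitors raise well fluorescence; 0% = enzyme with DMSO and 100% = DMSO without enzyme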
IMP-1 inh-1: IMP-1 metallo-beta-lactamase inhibitors, primary screen, biochemical, epi-absorbance readout, Pseudomonas aeruginosa enzyme. purified IMP-1, nitrocefin hydrolysis, epi-absorbance fluorescence. 290,000 compounds, 0.45% hits. inhibition, % at 5.6 µM;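 active = inhibition above the mean plus 3 SD of all compounds in the same screening run, cut at about 4.5% in these data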;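 also: 0% = IMP-1 with DMSO and 100% = DMSO wells lacking enzyme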
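assay system = purified recombinant IMP-1 metallo-beta-lactamase enzyme | schedule = 15 min preincubation plus 25 min reaction at 25 °C | signal = Epi-absorbance fluorescence, 480 nm excitation, 530 nm emission | read-out basis = percent inhibition from optical density relative to buffer-blank wells | controls = IMP-1 with DMSO as 0%, enzyme-free DMSO as 100%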
CRFBP-R2 agonist: agonists of CRF-BP/CRF-R2 complex, primary screen, cell-based, HEK293, calcium dye fluorescence, uHTS | CRF-binding protein / CRF receptor 2 complex (human) | 350,000 compounds, 0.46% hits | activation, % at 13.2 µM | calcium dye fluorescence (FLIPR); percent of saturating CRF peptide response;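 active = activation of at least 50%, plus an integration ratio under a set limit after plate pattern correction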;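 also: plate controls were neutral control wells without compound for no effect and CRF at EC100 for full effect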
IMP-1 inh-2: IMP-1 metallo-beta-lactamase inhibitors, confirmation, selectivity assay for selective VIM-2 inhibitor project, biochemical, epi-absorbance readout, triplicate | shares compounds with VIM-2 inhibitor | purified IMP-1, nitrocefin hydrolysis, epi-absorbance fluorescence | inhibition, % at 5.6 µM | 1,300 tested, under 10 active; call rule not given here;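 also: 0% = enzyme with vehicle and 100% = vehicle without enzyme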
VIM-2 FRET inh: VIM-2 inhibitors in FRET format, confirmation, artefact control for selective VIM-2 inhibitor project, biochemical, epi-absorbance artifact exclusion; inhibition, % at 5.6 µM; shares compounds with VIM-2 inhibitor; purified VIM-2, CCF2 FRET substrate hydrolysis; 1,300 compounds, 23% hits;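 active = inhibition above the mean of all tested compounds plus 3 SD, cut at about 19% in these data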;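 also: 0% = VIM-2 plus DMSO and 100% = no enzyme wells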
TEM-1 counter: TEM-1 serine beta-lactamase inhibitors, counter-screen for VIM-2 inhibitor project, biochemical, epi-absorbance, HTS; shares compounds with VIM-2 inhibitor; Purified TEM-1, nitrocefin hydrolysis, epi-absorbance fluorescence; inhibition, % at 5.6 µM; 1,300 compounds, 3% hits; AID 1866, 2009;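 active = inhibition above that campaign's mean inhibition plus 3 SD, cut at about 0.46% in these data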;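 also: 0% = TEM-1 with DMSO and 100% = TEM-1 with 100 µM potassium clavulanate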
Target sequence (P62593 whole entry, looked up): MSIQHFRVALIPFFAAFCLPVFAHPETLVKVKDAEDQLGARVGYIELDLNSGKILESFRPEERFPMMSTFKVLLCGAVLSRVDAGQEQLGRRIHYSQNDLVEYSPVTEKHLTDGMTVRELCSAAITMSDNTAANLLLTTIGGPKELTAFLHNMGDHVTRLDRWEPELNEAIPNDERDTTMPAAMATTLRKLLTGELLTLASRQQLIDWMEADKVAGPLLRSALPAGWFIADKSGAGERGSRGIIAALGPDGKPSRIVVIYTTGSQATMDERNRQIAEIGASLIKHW
VIM-2 inh conf: VIM-2 metallo-beta-lactamase inhibitors, confirmation, biochemical, epi-absorbance, hits shared with IMP-1 screen | 1,300 compounds, 96% hits | purified VIM-2, nitrocefin hydrolysis | inhibition, % at 5.6 µM | shares compounds with VIM-2 inhibitor;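 active = inhibition of the VIM-2 beta-lactamase enzyme above about 11% from the earlier first-round screen, limit read from the data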;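 also: 0% = VIM-2 with DMSO and 100% = buffer wells without enzyme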
* hit, by the source's call; · = no result shown.

SMILES	TRPML3 ag	zfTRPN1 agonist	CRFBP-R2 block	VIM-2 inhibitor	IMP-1 inh-1	CRFBP-R2 agonist	IMP-1 inh-2	VIM-2 FRET inh	TEM-1 counter	VIM-2 inh conf
S=c1[nH]nc(C2CC2)n1Cc1ccccc1	0.5	0.5	10.2	47.5*	-3.7	-0.5	-3.4	75.0*	-6.7	61.5*
O=C(CCS(=O)(=O)c1ccccc1)OCc1ccc([N+](=O)[O-])cc1	·	·	18.1	0.5	-1.4	-0.2	·	·	·	·
Cc1cc(C)n2nc(N)c(N=Nc3cccc(Cl)c3)c2n1	0.5	1.0	-1.5	-3.9	-1.9	-0.2	·	·	·	·
S=c1[nH]nc(Cn2c(-c3ccccn3)nc3ccccc32)n1-c1ccc2c(c1)OCCO2	0.3	0.8	0.6	23.2*	-2.0	-0.4	-2.6	48.5*	-5.0	31.4*
O=C(NCc1cccc(Cl)c1)c1cccc(OC2CCN(C(=O)C3CC3)CC2)c1	·	·	0.1	25.3*	-1.8	-0.7	-2.0	-3.0	-1.9	4.3
O=C(Cc1cccs1)Nc1cccc(C(=O)Nc2ccc(C(=O)O)cc2)c1	0.4	1.6	-0.4	-3.2	-1.5	-2.2	·	·	·	·
CC(=O)c1ccc(Nc2nc(-c3cccnc3)cs2)cc1	·	·	12.2	14.2*	-3.2	-2.2	-2.8	-3.5	-7.5	15.4*
CCCCn1c(-c2ccoc2C)n[nH]c1=S	0.3	-1.1	-8.7	16.2*	-3.7	-0.7	-2.2	45.4*	-2.0	30.2*
O=C(O)c1[nH]c2ccc(Br)cc2c1CCN1C(=O)c2cccc([N+](=O)[O-])c2C1=O	0.4	1.8	12.8	60.6*	-2.4	-0.7	-3.0	79.2*	-7.4	68.4*
N#CCCN(C(=O)COC(=O)C1=NNC(=O)CC1)c1ccccc1	·	·	-3.6	·	·	0.7	·	·	·	·
O=P(O)(O)c1ccccc1OCCCCCOc1ccccc1P(=O)(O)O	0.0	-0.9	-2.2	61.5*	1.4	4.2	-3.3	76.5*	-6.2	65.5*
CCN1CCN(c2ccc(N=Cc3ccc(O)cc3O)cc2)CC1	0.8	1.8	-12.8	27.2*	-5.5	18.8	-7.0	-3.2	-9.9	45.1*
CCN1CCN(c2ccc(NC(=O)c3cc(OC)c(OC)c(OC)c3)cc2)CC1	·	·	4.0	23.7*	-3.7	0.5	-3.5	-1.6	-5.2	37.5*
O=P(O)(O)c1ccccc1OCc1ccccc1	0.9	-0.4	-8.5	54.8*	-2.7	3.9	-2.6	81.5*	-5.2	67.8*
S=c1[nH]nc(-c2ccc3ncccc3c2)n1-c1ccc2c(c1)OCCO2	0.6	0.3	-4.2	26.5*	-0.5	-1.4	-2.3	51.8*	-5.7	33.2*
Cc1ccc(C)c(-n2c(-c3ccc4c(c3)OCO4)n[nH]c2=S)c1	-1.4	-0.7	-6.2	-1.6	-2.9	-4.1	·	·	·	·
CC(=O)C1=C(O)C(CSCc2ccccc2)N(C)C1=O (stereo not drawn)	·	·	23.9	·	·	-0.3	·	·	·	·
C=CCn1c(-c2ccoc2C)n[nH]c1=S	0.8	-0.2	-25.5	-3.8	-6.2	0.3	·	·	·	·
Nc1ccc(N2CCN(CCCCN3C(=O)C4CCCN4C3=O)CC2)cc1 (stereo not drawn)	0.6	0.9	12.9	24.5*	-2.5	0.0	-9.9	-6.3	-6.4	10.6*
O=C(O)c1[nH]c2ccc(Cl)cc2c1CCN1C(=O)c2ccccc2C1=O	0.6	-0.2	26.9	65.4*	-1.3	-3.1	-1.4	79.3*	-2.0	74.0*
CC(=O)NNC(=S)NC(=O)C(c1ccccc1)c1ccccc1	-0.2	-2.5	-23.6	-1.3	-0.6	18.8	·	·	·	·
CCN(CC)C(=O)CSc1nnc2c3ccccc3n(C)c2n1	·	·	2.6	13.7*	-5.6	-0.6	-2.9	0.3	-5.0	24.4*
Cc1cc(OCC(=O)NC2CCN(Cc3ccccc3)CC2)c2c(C)c(C)c(=O)oc2c1	·	·	-5.6	34.0*	-4.0	-0.2	-2.1	-0.2	-2.8	48.3*
S=c1[nH]nc(CN2CCCC2)n1Cc1ccccc1	0.0	-0.8	-4.7	1.2	-2.7	2.5	·	·	·	·
N#CC(C(=O)NCCc1ccccc1)c1nc2ccccc2nc1N1CCCCC1 (stereo not drawn)	0.3	1.4	-14.1	2.9	-2.5	18.8	·	·	·	·
SMILES	TRPML3 ag	zfTRPN1 agonist	CRFBP-R2 block	VIM-2 inhibitor	IMP-1 inh-1	CRFBP-R2 agonist	IMP-1 inh-2	VIM-2 FRET inh	TEM-1 counter	VIM-2 inh conf
Oc1ccc(-c2n[nH]c(=S)n2-c2ccc3c(c2)OCCO3)cc1	1.3	5.0	-11.5	13.9*	-1.4	1.0	-2.2	32.6*	-7.6	20.1*
COCCn1cc(C(=O)NCCCOC(C)C)c2c3ccccc3n(C)c2c1=O	·	·	-1.3	1.3	-2.0	6.0	·	·	·	·
Cc1ccc(NC(=O)CN(C)C(=O)C(Sc2ccccc2)c2ccccc2)cc1 (stereo not drawn)	·	·	4.4	·	·	-0.2	·	·	·	·
CCc1ccc(/C=C2\SC(=S)N(CCCC(=O)N(CCO)c3ccccc3)C2=O)cc1	·	·	-8.6	·	·	0.4	·	·	·	·
O=C1S/C(=C/c2ccccc2)C(=O)N1CC(O)Cn1c2ccccc2c2ccccc21 (stereo not drawn)	1.1	1.6	-25.6	-1.8	-4.1	0.7	·	·	·	·
COC(=O)[C@@H](NC(=O)c1ccc2c(c1)S(=O)(=O)c1ccccc1C2=O)C(C)C	·	·	6.6	2.0	1.0	0.4	·	·	·	·
CN1CCN(c2ccc(NC(=O)c3ccc(Br)o3)cc2)CC1	·	·	-2.5	13.6*	-2.3	0.7	-3.0	3.1	-6.4	30.9*
Cc1c(OCC(=O)N[C@@H](CSCc2ccccc2)C(=O)O)ccc2c3c(c(=O)oc12)CCC3	·	·	-3.9	13.1*	-2.3	1.9	-3.0	2.0	-9.1	19.3*
S=c1[nH]nc(-c2cccs2)n1Cc1ccccc1	-0.5	-4.0	6.7	42.9*	-2.2	-5.5	-1.6	66.9*	-8.6	51.1*
COc1ccc(NC2CCCN(C(=O)CSc3ccccn3)C2)cc1OC (stereo not drawn)	·	·	0.8	-1.3	-3.4	0.0	·	·	·	·
